How the values were obtained:
Format in all cases: functional
Aspergillus niger = assay: Antifungal activity against Aspergillus niger assessed as zone of inhibition at 0.1 mg/mL after 48 to 72 hrs by stiff-plate agar-diffusion method; conditions: read-out: DIZ
KM12 = assay: Cytotoxicity against human KM12 cells assessed as cell growth at 10^-5 M after 48 hrs by SRB assay; conditions: KM12, 48 h, read-out: Activity
In short: (§1)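 NCI 60-cell-line one-dose primary screen: cells inoculated and preincubated 24–48 h, then test agent added at a single 10^-5 M concentration for a further 48 h. Endpoint is sulforhodamine B protein staining read spectrophotometrically. Reported as percent growth relative to untreated control cells.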

MDA-MB-231 = assay: Cytotoxicity against human MDA-MB-231 cells assessed as cell growth at 10^-5 M after 48 hrs by SRB assay; conditions: MDA-MB-231, 48 h, read-out: Activity; in short: as §1
BT-549 = assay: Cytotoxicity against human BT549 cells assessed as cell growth at 10^-5 M after 48 hrs by SRB assay; conditions: BT-549, 48 h, read-out: Activity; in short: as §1
IGROV-1 = assay: Cytotoxicity against human IGROV1 cells assessed as cell growth at 10^-5 M after 48 hrs by SRB assay; conditions: IGROV-1, 48 h, read-out: Activity; in short: as §1
[1] = test system: Photobacterium leiognathi; assay: Antibacterial activity against Photobacterium leiognathi Sh1 assessed as inhibition of bacterial luminescence at 0.1 mg/mL after 10 mins by bioluminometry-based chronic action test; set-up: scale not given: the % may be the effect or the level left; conditions: in the assay text read “after 16 to 18 hrs” for “after 10 mins”
In short: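 Chronic (growth plus luminescence) test with P. leiognathi Sh1 at 10^5 cells/mL in chloride solution, compounds added in DMSO. After 10 min at 25 °C, growth medium added at 1:50 and the mix incubated 16–18 h at 30 °C. Luminescence then measured by bioluminometer as % of untreated control. Tetracycline reference.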

LOX IMVI [2] = assay: Cytotoxicity against human LOXIMVI cells assessed as cell growth at 10^-5 M after 48 hrs by SRB assay; conditions: read-out: Activity; in short: as §1
OVCAR-4 = assay: Growth inhibition of human OVCAR4 cells after 48 hrs by SRB assay; conditions: OVCAR-4, 48 h
In short: (§2)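 NCI panel of about 60 human tumor lines, 48 h continuous exposure at five 10-fold dilutions from 10^-4 to 10^-8 M. SRB protein staining was read as absorbance at time zero, in untreated controls and at each concentration. GI50 is the concentration giving 50% lower net protein increase than controls. TGI is where Ti = Tz, and LC50 is 50% protein loss versus start.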

COLO 205 [3] = assay: Cytotoxicity against human COLO205 cells assessed as cell growth at 10^-5 M after 48 hrs by SRB assay; conditions: COLO 205, 48 h, read-out: Activity; in short: as §1
DU-145 = assay: Cytotoxicity against human DU145 cells assessed as cell growth at 10^-5 M after 48 hrs by SRB assay; conditions: DU-145, 48 h, read-out: Activity; in short: as §1
RXF 393 = assay: Growth inhibition of human RXF393 cells after 48 hrs by SRB assay; conditions: RXF 393, 48 h
In short: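 NCI 60-cell-line human tumor panel. Cells were inoculated and preincubated for 24–48 h, then exposed continuously to compound for 48 h. Primary screen used a single 10^-5 M concentration. Growth was measured by sulforhodamine B protein staining, read spectrophotometrically, and reported as percent growth versus untreated controls. Selected compounds were also run at five 10-fold dilutions (10^-4 to 10^-8 M) to derive GI50 from time-zero-corrected absorbances.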

MDA-MB-468 = assay: Cytotoxicity against human MDA-MB-468 cells assessed as cell growth at 10^-5 M after 48 hrs by SRB assay; conditions: MDA-MB-468, 48 h, read-out: Activity; in short: as §1
LOX IMVI [4] = assay: Growth inhibition of human LOXIMVI cells after 48 hrs by SRB assay; in short: as §2
CAKI-1 = assay: Growth inhibition of human Caki1 cells after 48 hrs by SRB assay; conditions: CAKI-1, 48 h; in short: as §2
COLO 205 [5] = assay: Growth inhibition of human COLO205 cells after 48 hrs by SRB assay; conditions: COLO 205, 48 h; in short: as §2
U-251 = assay: Cytotoxicity against human U251 cells assessed as cell growth at 10^-5 M after 48 hrs by SRB assay; conditions: U-251, 48 h, read-out: Activity
In short: (§3)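 NCI human tumor cell line panel from nine cancer types. Each line was inoculated and preincubated 24–48 h, then exposed to a single concentration (10^-5 M) for 48 h. Growth was read by sulforhodamine B protein staining, measured spectrophotometrically. Value reported as percent growth of treated cells relative to untreated controls.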

HOP-62 [6] = assay: Growth inhibition of human HOP62 cells after 48 hrs by SRB assay; conditions: HOP-62, 48 h; in short: as §2
HT-29 = assay: Cytotoxicity against human HT-29 cells assessed as cell growth at 10^-5 M after 48 hrs by SRB assay; conditions: HT-29, 48 h, read-out: Activity; in short: as §1
MOLT-4 = assay: Growth inhibition of human MOLT4 cells after 48 hrs by SRB assay; conditions: MOLT-4, 48 h; in short: as §2
HOP-62 [7] = assay: Cytotoxicity against human HOP62 cells assessed as cell growth at 10^-5 M after 48 hrs by SRB assay; conditions: HOP-62, 48 h, read-out: Activity; in short: as §1
Yamadazyma tenuis = assay: Antifungal activity against Candida tenuis assessed as zone of inhibition at 0.1 mg/mL after 48 to 72 hrs by stiff-plate agar-diffusion method; conditions: read-out: DIZ
NCI-H522 = assay: Cytotoxicity against human NCI-H522 cells assessed as cell growth at 10^-5 M after 48 hrs by SRB assay; conditions: NCI-H522, 48 h, read-out: Activity; in short: as §3
EKVX = assay: Growth inhibition of human EKVX cells after 48 hrs by SRB assay; in short: as §2
Mycobacterium = assay: Antibacterial activity against Mycobacterium luteum assessed as zone of inhibition at 0.5 mg/mL after 24 hrs by stiff-plate agar-diffusion method; conditions: read-out: DIZ
SK-MEL-5 = assay: Cytotoxicity against human SK-MEL-5 cells assessed as cell growth at 10^-5 M after 48 hrs by SRB assay; conditions: SK-MEL-5, 48 h, read-out: Activity; in short: as §3
SK-MEL-2 = assay: Cytotoxicity against human SK-MEL-2 cells assessed as cell growth at 10^-5 M after 48 hrs by SRB assay; conditions: SK-MEL-2, 48 h, read-out: Activity; in short: as §3
Staphylococcus aureus = assay: Antibacterial activity against Staphylococcus aureus assessed as zone of inhibition at 0.1 mg/mL after 24 hrs by stiff-plate agar-diffusion method; conditions: read-out: DIZ
Malme-3M = assay: Cytotoxicity against human MALME-3M cells assessed as cell growth at 10^-5 M after 48 hrs by SRB assay; conditions: read-out: Activity; in short: as §1
[8] = read-out: pLC50 (the source's name) (converted)

## CCC1C2CCC(C2)C1NC(=O)CSc1nc2ccccc2c2nc(=O)c(-c3ccc(OC)cc3)nn12 (centres undefined)
Aspergillus niger
  zone of inhibition at 100 µg/mL: 0 mm
KM12
  growth at 10 µM: 68.3%
MDA-MB-231
  growth at 10 µM: 22.5%
BT-549
  growth at 10 µM: 90.9%
IGROV-1
  growth at 10 µM: 17%
[1]
  Activity: 144%
LOX IMVI [2]
  growth at 10 µM: 70.5%
OVCAR-4
  GI50: 1.66 µM
OVCAR-4; [8]
  CC50: 43.7 µM
OVCAR-4; read-out: pTGI (converted)
  TGI: 6.31 µM
COLO 205 [3]
  growth at 10 µM: 28.6%
DU-145
  growth at 10 µM: -32%
RXF 393
  GI50: 1.48 µM
RXF 393; [8]
  CC50: 17.4 µM
RXF 393; read-out: pTGI (converted)
  TGI: 4.17 µM
MDA-MB-468
  growth at 10 µM: -59.5%
LOX IMVI [4]
  GI50: 3.55 µM
LOX IMVI [4]; [8]
  CC50: > 50.1 µM
LOX IMVI [4]; read-out: pTGI (converted)
  TGI: 18.2 µM
CAKI-1
  GI50: 3.72 µM
CAKI-1; [8]
  CC50: > 50.1 µM
CAKI-1; read-out: pTGI (converted)
  TGI: 38.9 µM
COLO 205 [5]
  GI50: 3.47 µM
COLO 205 [5]; [8]
  CC50: > 50.1 µM
COLO 205 [5]; read-out: pTGI
  TGI: > 50.1 µM
U-251
  growth at 10 µM: -98.9%
HOP-62 [6]
  GI50: 2.45 µM
HOP-62 [6]; [8]
  CC50: 36.3 µM
HOP-62 [6]; read-out: pTGI (converted)
  TGI: 11.5 µM
HT-29
  growth at 10 µM: 42.8%
MOLT-4
  GI50: 1.62 µM
MOLT-4; [8]
  CC50: > 50.1 µM
MOLT-4; read-out: pTGI
  TGI: > 50.1 µM
HOP-62 [7]
  growth at 10 µM: -19.5%
Yamadazyma tenuis
  zone of inhibition at 100 µg/mL: 0 mm
NCI-H522
  growth at 10 µM: -49.9%
EKVX
  GI50: 1.95 µM
EKVX; [8]
  CC50: > 50.1 µM
EKVX; read-out: pTGI
  TGI: > 50.1 µM
Mycobacterium
  zone of inhibition at 500 µg/mL: 0 mm
SK-MEL-5
  growth at 10 µM: 59.8%
SK-MEL-2
  growth at 10 µM: 56.5%
Staphylococcus aureus
  zone of inhibition at 100 µg/mL: 0 mm
Malme-3M
  growth at 10 µM: -29.2%

Source: ChEMBL document CHEMBL1914438, “Synthesis and biological activity of novel N-cycloalkyl-(cycloalkylaryl)-2-[(3-R-2-oxo-2H-[1,2,4]triazino[2,3-c]quinazoline-6-yl)thio]acetamides” (2011)
